Reference: ChEMBL document CHEMBL1157843, “Synthesis and anticonvulsant activity of a new 6-alkoxy-[1,2,4]triazolo[4,3-b]pyridazine” (Eur J Med Chem, 2010)
Calls of active or inactive are those of the source. The calls are words filed in the database; no cut-off is given here.

system: Mus musculus; assay: Anticonvulsant in mouse assessed as protection against maximum electric stimulus-induced seizures at 100 mg/kg, ip after 0.5 hrs; assay type: functional, organism-based; design: dose 100 mg/kg; settings: not given
Method in brief: (§1)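 Phase-I qualitative MES screen following NIH ADD protocol. KunMing mice (18–25 g), three per dose, test agent in polyethylene glycol-400 i.p. at 30, 100 or 300 mg/kg. Protection assessed 0.5 h and 4 h after dosing; scored as animals protected/animals tested.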

| SMILES | Activity |
| --- | --- |
| Cc1ccccc1Oc1ccc2nncn2n1 | Active |
| Clc1ccccc1Oc1ccc2nncn2n1 | Active |
| Brc1ccc(Oc2ccc3nncn3n2)cc1 | Active |

system: Mus musculus; assay: Anticonvulsant in mouse assessed as protection against maximum electric stimulus-induced seizures at 30 mg/kg, ip after 0.5 hrs; assay type: functional, organism-based; design: dose 30 mg/kg; settings: not given; method in brief: as §1

| SMILES | Activity |
| --- | --- |
| Clc1ccc(Oc2ccc3nncn3n2)c(Cl)c1 | Active |

system: Mus musculus; assay: Anticonvulsant in mouse assessed as protection against maximum electric stimulus-induced seizures at 100 mg/kg, ip after 4 hrs; assay type: functional, organism-based; design: dose 100 mg/kg; settings: not given; method in brief: as §1

| SMILES | Activity |
| --- | --- |
| CCCCCCCCCCOc1ccc2nncn2n1 | inactive |
| COc1ccccc1Oc1ccc2nncn2n1 | inactive |
| Cc1ccccc1Oc1ccc2nncn2n1 | inactive |
| Cc1ccc(Oc2ccc3nncn3n2)cc1 | inactive |
| CCCCOc1ccc2nncn2n1 | inactive |
| Clc1ccccc1Oc1ccc2nncn2n1 | inactive |
| Brc1ccc(Oc2ccc3nncn3n2)cc1 | inactive |
| O=c1ccc(Oc2ccccc2)n[nH]1 | inactive |
| CCCCCCCCCOc1ccc2nncn2n1 | inactive |

system: Mus musculus; assay: Neurotoxicity against mouse at 100 mg/kg, ip after 0.5 hrs by rotarod ataxia test; assay type: toxicity, organism-based; design: dose 100 mg/kg, route intraperitoneal; settings: in vivo
Method in brief: (§2)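 Phase-I rotarod ataxia screen per NIH ADD protocol. KunMing mice (18–25 g), three per dose, test agent in polyethylene glycol-400 i.p. at 30, 100 or 300 mg/kg. Neurological deficit read 30 min and 4 h after dosing; scored as animals showing toxicity/animals tested.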

| SMILES | Activity |
| --- | --- |
| CCCCCCCCCCOc1ccc2nncn2n1 | Toxic |
| COc1ccccc1Oc1ccc2nncn2n1 | Non-toxic |
| Cc1ccccc1Oc1ccc2nncn2n1 | Non-toxic |
| Cc1ccc(Oc2ccc3nncn3n2)cc1 | Non-toxic |
| CCCCOc1ccc2nncn2n1 | Toxic |
| Clc1ccccc1Oc1ccc2nncn2n1 | Non-toxic |
| Brc1ccc(Oc2ccc3nncn3n2)cc1 | Non-toxic |
| CCCCCCCCCOc1ccc2nncn2n1 | Toxic |

system: Mus musculus; assay: Neurotoxicity against mouse at 30 mg/kg, ip after 0.5 hrs by rotarod ataxia test; assay type: toxicity, organism-based; design: dose 30 mg/kg, route intraperitoneal; settings: in vivo; method in brief: as §2

| SMILES | Activity |
| --- | --- |
| Clc1ccc(Oc2ccc3nncn3n2)c(Cl)c1 | Non-toxic |

system: Mus musculus; assay: Neurotoxicity against mouse at 100 mg/kg, ip after 4 hrs by rotarod ataxia test; assay type: toxicity, organism-based; design: dose 100 mg/kg, route intraperitoneal; settings: in vivo; method in brief: as §2

| SMILES | Activity |
| --- | --- |
| CCCCCCCCCCOc1ccc2nncn2n1 | Non-toxic |
| COc1ccccc1Oc1ccc2nncn2n1 | Non-toxic |
| Cc1ccccc1Oc1ccc2nncn2n1 | Non-toxic |
| Cc1ccc(Oc2ccc3nncn3n2)cc1 | Non-toxic |
| CCCCOc1ccc2nncn2n1 | Non-toxic |
| Clc1ccccc1Oc1ccc2nncn2n1 | Non-toxic |
| Brc1ccc(Oc2ccc3nncn3n2)cc1 | Non-toxic |
| O=c1ccc(Oc2ccccc2)n[nH]1 | Non-toxic |
| CCCCCCCCCOc1ccc2nncn2n1 | Non-toxic |

system: Mus musculus; assay: Neurotoxicity against mouse at 30 mg/kg, ip after 4 hrs by rotarod ataxia test; assay type: toxicity, organism-based; design: dose 30 mg/kg, route intraperitoneal; settings: in vivo; method in brief: as §2

| SMILES | Activity |
| --- | --- |
| Clc1ccc(Oc2ccc3nncn3n2)c(Cl)c1 | Non-toxic |

system: Mus musculus; assay: Anticonvulsant in ip dosed mouse assessed as protection against maximum electric stimulus-induced seizures; assay type: functional; settings: not given
Method in brief: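 Phase-II quantitation in KunMing mice (18–25 g), vehicle polyethylene glycol-400. Groups of 10 received a range of i.p. doses until at least three points fell within 10–90% MES protection or minimal rotarod neurotoxicity. ED50, TD50 and 95% confidence intervals computed from regression by an NINDS program. PI = TD50/ED50.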

| SMILES | ED50 [mg/kg] |
| --- | --- |
| CCCCCCCCCCOc1ccc2nncn2n1 | > 100 |
| COc1ccccc1Oc1ccc2nncn2n1 | > 100 |
| Cc1ccccc1Oc1ccc2nncn2n1 | 54.8 |
| Cc1ccc(Oc2ccc3nncn3n2)cc1 | > 100 |
| CCCCOc1ccc2nncn2n1 | > 100 |
| Clc1ccccc1Oc1ccc2nncn2n1 | 47.3 |
| Brc1ccc(Oc2ccc3nncn3n2)cc1 | 49.1 |
| O=c1ccc(Oc2ccccc2)n[nH]1 | 110 |
| CCCCCCCCCOc1ccc2nncn2n1 | > 100 |
| Clc1ccc(Oc2ccc3nncn3n2)c(Cl)c1 | 17.3 |

system: not listed separately; assay: Neurotoxicity against ip dosed mouse by rotarod ataxia test; assay type: toxicity, organism-based; settings: in vivo

| SMILES | TD50 [mg/kg] |
| --- | --- |
| Cc1ccccc1Oc1ccc2nncn2n1 | 220 |
| Clc1ccccc1Oc1ccc2nncn2n1 | 190 |
| Brc1ccc(Oc2ccc3nncn3n2)cc1 | 329 |
| O=c1ccc(Oc2ccccc2)n[nH]1 | 274 |
| Clc1ccc(Oc2ccc3nncn3n2)c(Cl)c1 | 380 |

system: Mus musculus; assay: Protective index, ratio of TD50 for ip dosed mouse to ED50 for maximum electric stimulus-induced seizure in ip dosed mouse; assay type: functional; settings: not given

| SMILES | PI |
| --- | --- |
| Cc1ccccc1Oc1ccc2nncn2n1 | 4.01 |
| Clc1ccccc1Oc1ccc2nncn2n1 | 4 |
| Brc1ccc(Oc2ccc3nncn3n2)cc1 | 6.7 |
| O=c1ccc(Oc2ccccc2)n[nH]1 | 2.5 |
| Clc1ccc(Oc2ccc3nncn3n2)c(Cl)c1 | 22 |

organism: Mus musculus; assay: Sedative-hypnotic activity in mouse assessed as reduction in righting reflex; assay type: organism-based; settings: in vivo
Method in brief: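 Phase-III work in KunMing mice: behaviour observed at intervals up to 24 h after i.p. TD50, 2TD50 and 4TD50 doses. […] Ratio taken as HD50 divided by i.p. MES ED50.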

| SMILES | HD50 [mg/kg] |
| --- | --- |
| Clc1ccc(Oc2ccc3nncn3n2)c(Cl)c1 | 746.6 |

organism: Mus musculus; assay: Ratio of HD50 for hypnotic activity to EC50 for inhibition of maximum electric stimulus-induced seizure in mouse; assay type: functional; settings: not given

| SMILES | Ratio |
| --- | --- |
| Clc1ccc(Oc2ccc3nncn3n2)c(Cl)c1 | 43.2 |

system: Mus musculus; assay: Anticonvulsant activity in mouse assessed as inhibition of PTZ-induced clonic seizure at 50 mg/kg, ip administered 30 mins prior to PTZ challenge measured after 0.5 hrs; assay type: functional; settings: route intraperitoneal
Method in brief: (§3)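 KunMing mice, 18–25 g, groups of 10; test agent in polyethylene glycol-400 given i.p. 30 min before convulsant. PTZ 85 mg/kg s.c., 3-MP 40 mg/kg s.c., isoniazid 250 mg/kg i.p.; doses chosen to induce seizures in at least 97% of animals. Individual cages, 30 min observation; clonic seizures, tonic seizures and lethality recorded.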

| SMILES | inhibition in vivo at 50 mg/kg [%] |
| --- | --- |
| Clc1ccc(Oc2ccc3nncn3n2)c(Cl)c1 | 100 |

system: Mus musculus; assay: Anticonvulsant activity in mouse assessed as inhibition of PTZ-induced tonic seizure at 50 mg/kg, ip administered 30 mins prior to PTZ challenge measured after 0.5 hrs; assay type: functional; settings: route intraperitoneal; method in brief: as §3

| SMILES | inhibition in vivo at 50 mg/kg [%] |
| --- | --- |
| Clc1ccc(Oc2ccc3nncn3n2)c(Cl)c1 | 10 |

system: Mus musculus; assay: Anticonvulsant activity in mouse assessed as reduction of PTZ-induced lethality at 50 mg/kg, ip administered 30 mins prior to PTZ challenge measured after 0.5 hrs; assay type: functional; design: scale not given: the % may be the effect or the level left; settings: route intraperitoneal

| SMILES | Activity [%] |
| --- | --- |
| Clc1ccc(Oc2ccc3nncn3n2)c(Cl)c1 | 0 |

system: Mus musculus; assay: Anticonvulsant activity in mouse assessed as inhibition of isoniazid-induced clonic seizure at 50 mg/kg, ip administered 30 mins prior to isoniazid challenge measured after 0.5 hrs; assay type: functional; settings: route intraperitoneal; method in brief: as §3

| SMILES | inhibition in vivo at 50 mg/kg [%] |
| --- | --- |
| Clc1ccc(Oc2ccc3nncn3n2)c(Cl)c1 | 90 |

system: Mus musculus; assay: Anticonvulsant activity in mouse assessed as inhibition of isoniazid-induced tonic seizure at 50 mg/kg, ip administered 30 mins prior to isoniazid challenge measured after 0.5 hrs; assay type: functional; settings: route intraperitoneal; method in brief: as §3

| SMILES | inhibition in vivo at 50 mg/kg [%] |
| --- | --- |
| Clc1ccc(Oc2ccc3nncn3n2)c(Cl)c1 | 0 |

system: Mus musculus; assay: Anticonvulsant activity in mouse assessed as reduction of isoniazid-induced lethality at 50 mg/kg, ip administered 30 mins prior to isoniazid challenge measured after 0.5 hrs; assay type: functional; design: scale not given: the % may be the effect or the level left; settings: route intraperitoneal

| SMILES | Activity [%] |
| --- | --- |
| Clc1ccc(Oc2ccc3nncn3n2)c(Cl)c1 | 0 |

system: Mus musculus; assay: Anticonvulsant activity in mouse assessed as inhibition of 3-mercaptopropionic acid-induced clonic seizure at 50 mg/kg, ip administered 30 mins prior to 3-mercaptopropionic acid challenge measured after 0.5 hrs; assay type: functional; settings: route intraperitoneal; method in brief: as §3

| SMILES | inhibition in vivo at 50 mg/kg [%] |
| --- | --- |
| Clc1ccc(Oc2ccc3nncn3n2)c(Cl)c1 | 80 |

system: Mus musculus; assay: Anticonvulsant activity in mouse assessed as inhibition of 3-mercaptopropionic acid-induced tonic seizure at 50 mg/kg, ip administered 30 mins prior to 3-mercaptopropionic acid challenge measured after 0.5 hrs; assay type: functional; settings: route intraperitoneal; method in brief: as §3

| SMILES | inhibition in vivo at 50 mg/kg [%] |
| --- | --- |
| Clc1ccc(Oc2ccc3nncn3n2)c(Cl)c1 | 0 |

system: Mus musculus; assay: Anticonvulsant activity in mouse assessed as reduction of 3-mercaptopropionic acid-induced lethality at 50 mg/kg, ip administered 30 mins prior to 3-mercaptopropionic acid challenge measured after 0.5 hrs; assay type: functional; design: scale not given: the % may be the effect or the level left; settings: route intraperitoneal

| SMILES | Activity [%] |
| --- | --- |
| Clc1ccc(Oc2ccc3nncn3n2)c(Cl)c1 | 40 |

system: Mus musculus; assay: Anticonvulsant activity in mouse assessed as inhibition of thiosemicarbazide-induced clonic seizure at 50 mg/kg, ip administered 30 mins prior to thiosemicarbazide challenge measured after 2.5 hrs; assay type: functional; settings: route intraperitoneal
Method in brief: (§4)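 KunMing mice (18–25 g), groups of 10, pretreated i.p. with test agent in polyethylene glycol-400 30 min before thiosemicarbazide 50 mg/kg i.p. Animals kept in individual cages and watched for 2 h 30 min, noting clonic seizures, tonic seizures and lethality.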

| SMILES | inhibition in vivo at 50 mg/kg [%] |
| --- | --- |
| Clc1ccc(Oc2ccc3nncn3n2)c(Cl)c1 | 90 |

system: Mus musculus; assay: Anticonvulsant activity in mouse assessed as inhibition of thiosemicarbazide-induced tonic seizure at 50 mg/kg, ip administered 30 mins prior to thiosemicarbazide challenge measured after 2.5 hrs; assay type: functional; settings: route intraperitoneal; method in brief: as §4

| SMILES | inhibition in vivo at 50 mg/kg [%] |
| --- | --- |
| Clc1ccc(Oc2ccc3nncn3n2)c(Cl)c1 | 0 |

system: Mus musculus; assay: Anticonvulsant activity in mouse assessed as reduction of thiosemicarbazide-induced lethality at 50 mg/kg, ip administered 30 mins prior to thiosemicarbazide challenge measured after 2.5 hrs; assay type: functional; design: scale not given: the % may be the effect or the level left; settings: route intraperitoneal

| SMILES | Activity [%] |
| --- | --- |
| Clc1ccc(Oc2ccc3nncn3n2)c(Cl)c1 | 40 |

system: Mus musculus; assay: Anticonvulsant in po dosed mouse assessed as protection against maximum electric stimulus-induced seizures; assay type: functional; settings: not given
Method in brief: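 Oral version of the phase-II protocol in KunMing mice (18–25 g). Groups of 10 dosed p.o. over a range giving at least three points between 10–90% MES protection or rotarod minimal neurotoxicity. Testing at 2 h time to peak effect. ED50 and TD50 with 95% confidence intervals from regression. PI = TD50/ED50.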

| SMILES | ED50 [mg/kg] |
| --- | --- |
| Clc1ccc(Oc2ccc3nncn3n2)c(Cl)c1 | 45.6 |

system: Mus musculus; assay: Protective index, ratio of TD50 for po dosed mouse to ED50 for maximum electric stimulus-induced seizure in po dosed mouse; assay type: functional; settings: not given

| SMILES | PI |
| --- | --- |
| Clc1ccc(Oc2ccc3nncn3n2)c(Cl)c1 | 12 |

system: not listed separately; assay: Neurotoxicity against po dosed mouse by rotarod ataxia test; assay type: toxicity, organism-based; settings: in vivo

| SMILES | TD50 [mg/kg] |
| --- | --- |
| Clc1ccc(Oc2ccc3nncn3n2)c(Cl)c1 | 546 |
